Assay results taken from ChEMBL document CHEMBL1821616, “New insights into the structural requirements for pro-apoptotic agents based on 2,4-diaminoquinazoline, 2,4-diaminopyrido[2,3-d]pyrimidine and 2,4-diaminopyrimidine derivatives” (Eur J Med Chem, 2011).
Active and inactive are the calls of the source. No cut-off for these calls is given here.

What was measured:
T-24 [1] = experiment: Cytotoxicity against human T24 cells after 48 hrs by neutral red dye assay; format: functional, cell-based
MDA-MB-231 [2] = experiment: Cytotoxicity against human MDA-MB-231 cells after 48 hrs by neutral red dye assay; format: functional, cell-based
HT-29 [3] = experiment: Cytotoxicity against human HT-29 cells after 48 hrs by neutral red dye assay; format: functional, cell-based
T-24 [4] = experiment: Induction of apoptosis in human T24 cells assessed as caspase3 activation at IC50 after 48 hrs by FACS analysis relative to control; format: functional
Procedure, shortened: (§1)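 Active caspase-3 was detected by flow cytometry with a FITC anti-active-caspase-3 antibody kit, with readings at 14, 24 and 48 h. Treated cells were compared with untreated control cells. Results are scored as (+) for an increase of about 50% and (++) for a larger rise.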

T-24 [5] = experiment: Cytotoxicity against human T24 cells after 72 hrs by neutral red dye assay; format: functional, cell-based; conditions: T-24, 72 h
Procedure, shortened: (§2)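 Human tumour cells were grown as monolayers with 10% FBS and penicillin/streptomycin at 37 °C in 5% CO2 (HT-29 and T-24 in McCoy's, MDA-MB-231 in Leibovitz). They were exposed to compound in DMSO (≤0.5% v/v final) at screening concentrations of 20 and 100 μM for 72 h and read by neutral red uptake. Survival is relative to cells given DMSO only, in triplicate.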

MDA-MB-231 [6] = experiment: Induction of apoptosis in human MDA-MB-231 cells assessed as DNA fragmentation after 24 hrs by ELISA relative to control; format: functional
Procedure, shortened: (§3)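 DNA fragmentation was measured with the Cell Death Detection ELISA Plus kit after treatment of cultured tumour cells. The signal is expressed relative to untreated control cultures, which are set to 1.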

[7] = Cytotoxicity against human CRL8799 cells assessed as cell survival at 20 to 100 uM after 72 hrs by neutral red dye assay; format: cell-based; conditions: read-out: Survival
Procedure, shortened: (§4)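 The non-tumoral lines were grown with 10% FBS plus penicillin/streptomycin, as monolayers at 37 °C in 5% CO2: CRL-8799 in MEG medium and CRL-11233 in BEGM. Compounds in DMSO (≤0.5% v/v final) were applied for 72 h. Survival was read by neutral red uptake against 0.5% DMSO solvent-treated controls, as the mean of triplicates.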

T-24 [8] = experiment: Induction of apoptosis in human T24 cells assessed as DNA fragmentation after 48 hrs by ELISA relative to control; format: functional; procedure, shortened: as §3
[9] = Cytotoxicity against human CRL11233 cells assessed as cell survival at 20 to 100 uM after 72 hrs by neutral red dye assay; format: cell-based; conditions: read-out: Survival; procedure, shortened: as §4
HT-29 [10] = experiment: Induction of apoptosis in human HT-29 cells assessed as DNA fragmentation after 48 hrs by ELISA relative to control; format: functional; procedure, shortened: as §3
HT-29 [11] = experiment: Cytotoxicity against human HT-29 cells assessed as cell survival at 100 uM after 72 hrs by neutral red dye assay; format: functional; conditions: HT-29, 72 h, read-out: Survival
Procedure, shortened: (§5)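 HT-29 and T-24 cells were grown in McCoy's medium and MDA-MB-231 in Leibovitz, each with 10% FBS plus penicillin/streptomycin, as monolayers at 37 °C in 5% CO2. Compounds in DMSO (≤0.5% v/v final) were applied for 72 h. Survival was read by neutral red uptake against 0.5% DMSO-treated cells, as the mean of triplicates.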

MDA-MB-231 [12] = experiment: Cytotoxicity against human MDA-MB-231 cells after 72 hrs by neutral red dye assay; format: functional, cell-based; conditions: MDA-MB-231, 72 h; procedure, shortened: as §2
HT-29 [13] = experiment: Cytotoxicity against human HT-29 cells after 72 hrs by neutral red dye assay; format: functional, cell-based; conditions: HT-29, 72 h; procedure, shortened: as §2
MDA-MB-231 [14] = experiment: Cytotoxicity against human MDA-MB-231 cells assessed as cell survival at 100 uM after 72 hrs by neutral red dye assay; format: functional; conditions: MDA-MB-231, 72 h, read-out: Survival; procedure, shortened: as §5
T-24 [15] = experiment: Cytotoxicity against human T24 cells assessed as cell survival at 100 uM after 72 hrs by neutral red dye assay; format: functional; conditions: T-24, 72 h, read-out: Survival; procedure, shortened: as §5
HT-29 [16] = experiment: Induction of apoptosis in human HT-29 cells assessed as caspase3 activation at IC50 after 48 hrs by FACS analysis relative to control; format: functional; procedure, shortened: as §1

CCCCCSc1nc(NCCCC)c2cccnc2n1
IC50 (T-24 [1]): Not Active | IC50 (MDA-MB-231 [2]): Not Active | IC50 (HT-29 [3]): Not Active

CCCCCNc1nc(SC(C)C)nc2ncccc12
Activity (T-24 [4]): 50% | IC50 (T-24 [5]): 7.9 µM | fold change (FC) (MDA-MB-231 [6]): 2.2 | viability at 72 h, up to 100 µM [7]: 100% | fold change (FC) (T-24 [8]): 1.7 | viability at 72 h, up to 100 µM [9]: 66% | fold change (FC) (HT-29 [10]): 4.2 | viability at 100 µM (HT-29 [11]): < 45% | IC50 (MDA-MB-231 [12]): 5.6 µM | IC50 (HT-29 [13]): 25.2 µM | viability at 100 µM (MDA-MB-231 [14]): < 45% | viability at 100 µM (T-24 [15]): < 45% | Activity (HT-29 [16]): 75%

CCSc1nc(NCCCCCO)c2cccnc2n1
IC50 (T-24 [1]): Not Active | IC50 (MDA-MB-231 [2]): Not Active | IC50 (HT-29 [3]): Not Active

CC(C)Sc1nc(NCCCO)c2cccnc2n1
Activity (MDA-MB-231 [6]): inactive | IC50 (T-24 [1]): Not Active | IC50 (MDA-MB-231 [2]): Not Active | Activity (HT-29 [10]): inactive | IC50 (HT-29 [3]): Not Active

CCCCCCNc1nc(SCCCC)nc2ncccc12
Activity (T-24 [4]): 75% | IC50 (T-24 [5]): 4.5 µM | fold change (FC) (MDA-MB-231 [6]): 9.3 | viability at 72 h, up to 100 µM [7]: 95% | fold change (FC) (T-24 [8]): 4.3 | viability at 72 h, up to 100 µM [9]: 99% | fold change (FC) (HT-29 [10]): 6.4 | viability at 100 µM (HT-29 [11]): < 45% | IC50 (MDA-MB-231 [12]): 1.2 µM | IC50 (HT-29 [13]): 2.8 µM | viability at 100 µM (MDA-MB-231 [14]): < 45% | viability at 100 µM (T-24 [15]): < 45% | Activity (HT-29 [16]): 75%

c1ccc(CCNc2nc(NCCc3ccccn3)c3cccnc3n2)nc1
IC50 (T-24 [1]): Not Active | IC50 (MDA-MB-231 [2]): Not Active | IC50 (HT-29 [3]): Not Active

CCCCCNc1nc(SCCCCC)nc2ncccc12
IC50 (T-24 [1]): Not Active | IC50 (MDA-MB-231 [2]): Not Active | Activity (HT-29 [10]): inactive | IC50 (HT-29 [3]): Not Active

CCSc1nc(NCCCO)c2cccnc2n1
IC50 (T-24 [1]): Not Active | IC50 (MDA-MB-231 [2]): Not Active | IC50 (HT-29 [3]): Not Active

c1ccc(CCCNc2nc(NCCCc3ccccc3)c3ccccc3n2)cc1
Activity (T-24 [4]): 75% | IC50 (T-24 [5]): 3.45 µM | Activity (MDA-MB-231 [6]): inactive | viability at 72 h, up to 100 µM [7]: 87% | Activity (T-24 [8]): inactive | viability at 72 h, up to 100 µM [9]: 2% | Activity (HT-29 [10]): inactive | viability at 100 µM (HT-29 [11]): < 45% | IC50 (MDA-MB-231 [12]): 4.18 µM | IC50 (HT-29 [13]): 2.2 µM | viability at 100 µM (MDA-MB-231 [14]): < 45% | viability at 100 µM (T-24 [15]): < 45% | Activity (HT-29 [16]): 75%

OCCCCNc1nc(NCCCCO)c2cccnc2n1
IC50 (T-24 [1]): Not Active | IC50 (MDA-MB-231 [2]): Not Active | IC50 (HT-29 [3]): Not Active
